Data reported in ChEMBL document CHEMBL1132388, “A ureido-thioisobutyric acid (GW9578) is a subtype-selective PPARalpha agonist with potent lipid-lowering activity” (J Med Chem, 1999).

What was measured:
[1] = biological target: T1, Peroxisome proliferator-activated receptor gamma (Mus musculus, UniProt P37238); assay: Compound was tested for its agonist activity against murine Peroxisome proliferator activated receptor gamma-Gal4 chimeric receptor in transfected CV-1 cells; format: functional, cell-based
T1 sequence (P37238 whole entry): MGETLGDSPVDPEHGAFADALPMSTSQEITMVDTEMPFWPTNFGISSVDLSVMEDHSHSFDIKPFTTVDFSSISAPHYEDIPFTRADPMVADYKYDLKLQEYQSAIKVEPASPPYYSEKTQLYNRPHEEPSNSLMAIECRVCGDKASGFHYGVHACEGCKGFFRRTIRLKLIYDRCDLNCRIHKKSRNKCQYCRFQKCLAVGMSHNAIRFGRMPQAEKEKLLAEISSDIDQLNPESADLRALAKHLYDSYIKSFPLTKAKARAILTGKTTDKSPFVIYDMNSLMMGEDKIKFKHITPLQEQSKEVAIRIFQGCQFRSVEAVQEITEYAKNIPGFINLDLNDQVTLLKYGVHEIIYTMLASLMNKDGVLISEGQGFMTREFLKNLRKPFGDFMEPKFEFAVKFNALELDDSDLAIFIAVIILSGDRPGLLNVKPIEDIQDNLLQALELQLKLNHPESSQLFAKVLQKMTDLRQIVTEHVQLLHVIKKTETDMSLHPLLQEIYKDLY

[2] = species: Rattus norvegicus; assay: Minimum effective dose producing a 40-60% decrease in serum TLDL cholesterol in rats relative to vehicle -treated controls; format: functional; conditions: read-out: MED
[3] = biological target: T2, Peroxisome proliferator-activated receptor gamma (Homo sapiens, UniProt P37231)
T2 sequence (P37231 whole entry): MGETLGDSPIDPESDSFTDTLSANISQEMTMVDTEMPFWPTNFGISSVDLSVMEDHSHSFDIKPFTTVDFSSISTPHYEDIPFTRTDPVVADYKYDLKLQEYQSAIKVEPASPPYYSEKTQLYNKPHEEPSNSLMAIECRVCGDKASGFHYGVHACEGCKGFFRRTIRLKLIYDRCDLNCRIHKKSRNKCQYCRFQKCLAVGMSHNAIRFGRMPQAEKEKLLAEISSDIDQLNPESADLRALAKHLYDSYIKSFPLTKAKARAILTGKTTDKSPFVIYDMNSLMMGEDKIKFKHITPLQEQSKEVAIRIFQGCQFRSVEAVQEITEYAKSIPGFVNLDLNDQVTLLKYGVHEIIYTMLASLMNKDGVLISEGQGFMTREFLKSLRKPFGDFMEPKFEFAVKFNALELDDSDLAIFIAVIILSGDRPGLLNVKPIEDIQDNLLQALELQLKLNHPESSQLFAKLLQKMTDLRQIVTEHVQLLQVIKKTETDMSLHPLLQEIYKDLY

[4] = biological target: T3, Peroxisome proliferator-activated receptor alpha (Mus musculus, UniProt P23204); assay: Compound was tested for its agonist activity against murine Peroxisome proliferator activated receptor alpha-Gal4 chimeric receptor transfected CV-1 cells; format: functional, cell-based
T3 sequence (P23204 whole entry): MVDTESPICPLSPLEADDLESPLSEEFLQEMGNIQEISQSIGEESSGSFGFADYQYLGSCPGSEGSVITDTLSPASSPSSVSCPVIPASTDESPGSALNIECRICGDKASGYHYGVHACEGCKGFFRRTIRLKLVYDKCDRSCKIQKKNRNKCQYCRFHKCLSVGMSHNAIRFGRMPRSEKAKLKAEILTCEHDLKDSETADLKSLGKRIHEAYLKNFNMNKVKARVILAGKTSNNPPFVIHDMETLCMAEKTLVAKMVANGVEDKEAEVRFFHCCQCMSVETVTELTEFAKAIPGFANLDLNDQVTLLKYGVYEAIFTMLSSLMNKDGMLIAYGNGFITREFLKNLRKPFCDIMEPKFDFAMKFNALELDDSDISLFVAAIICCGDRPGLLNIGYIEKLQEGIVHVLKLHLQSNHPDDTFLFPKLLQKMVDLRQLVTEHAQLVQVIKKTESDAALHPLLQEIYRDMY
In short: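 PPAR-GAL4 chimeric receptor transiently transfected into CV-1 cells; reporter activity read after compound exposure, with concentrations tested up to 300 µM.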

[5] = biological target: T4, Peroxisome proliferator-activated receptor delta (Homo sapiens, UniProt Q03181); assay: Compound was tested for agonist activity on human Peroxisome proliferator activated receptor delta-GAL4 chimeric receptor in transfected CV-1 cells; format: functional, cell-based
T4 sequence (Q03181 whole entry): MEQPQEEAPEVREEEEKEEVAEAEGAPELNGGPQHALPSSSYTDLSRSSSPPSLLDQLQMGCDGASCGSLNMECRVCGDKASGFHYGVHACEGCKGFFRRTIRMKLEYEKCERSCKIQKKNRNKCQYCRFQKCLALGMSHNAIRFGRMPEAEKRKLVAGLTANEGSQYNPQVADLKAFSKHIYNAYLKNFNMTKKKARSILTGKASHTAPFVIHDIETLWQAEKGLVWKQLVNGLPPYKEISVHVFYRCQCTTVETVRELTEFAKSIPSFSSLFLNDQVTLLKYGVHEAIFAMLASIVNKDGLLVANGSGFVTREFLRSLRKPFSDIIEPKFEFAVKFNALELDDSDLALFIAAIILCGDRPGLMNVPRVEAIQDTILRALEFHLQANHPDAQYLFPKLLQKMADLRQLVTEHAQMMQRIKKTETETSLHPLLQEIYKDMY

[6] = biological target: T5, Peroxisome proliferator-activated receptor delta (Mus musculus, UniProt P35396); assay: Compound was tested for its agonist activity against murine Peroxisome proliferator activated receptor delta-GAL4 chimeric receptor in transfected CV-1 cells; format: functional, cell-based
T5 sequence (P35396 whole entry): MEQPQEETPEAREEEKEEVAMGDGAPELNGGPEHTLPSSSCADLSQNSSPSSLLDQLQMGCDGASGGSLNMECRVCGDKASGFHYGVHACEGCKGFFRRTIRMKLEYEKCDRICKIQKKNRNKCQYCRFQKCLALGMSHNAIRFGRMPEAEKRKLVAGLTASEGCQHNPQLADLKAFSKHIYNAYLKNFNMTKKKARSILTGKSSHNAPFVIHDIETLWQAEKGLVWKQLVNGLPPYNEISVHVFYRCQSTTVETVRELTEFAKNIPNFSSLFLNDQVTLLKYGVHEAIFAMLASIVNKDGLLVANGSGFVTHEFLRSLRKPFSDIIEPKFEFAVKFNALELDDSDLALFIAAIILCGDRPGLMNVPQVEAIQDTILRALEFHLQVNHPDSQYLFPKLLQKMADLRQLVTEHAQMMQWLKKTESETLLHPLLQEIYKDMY

[7] = biological target: T6, Peroxisome proliferator-activated receptor alpha (Homo sapiens, UniProt Q07869)
T6 sequence (Q07869 whole entry): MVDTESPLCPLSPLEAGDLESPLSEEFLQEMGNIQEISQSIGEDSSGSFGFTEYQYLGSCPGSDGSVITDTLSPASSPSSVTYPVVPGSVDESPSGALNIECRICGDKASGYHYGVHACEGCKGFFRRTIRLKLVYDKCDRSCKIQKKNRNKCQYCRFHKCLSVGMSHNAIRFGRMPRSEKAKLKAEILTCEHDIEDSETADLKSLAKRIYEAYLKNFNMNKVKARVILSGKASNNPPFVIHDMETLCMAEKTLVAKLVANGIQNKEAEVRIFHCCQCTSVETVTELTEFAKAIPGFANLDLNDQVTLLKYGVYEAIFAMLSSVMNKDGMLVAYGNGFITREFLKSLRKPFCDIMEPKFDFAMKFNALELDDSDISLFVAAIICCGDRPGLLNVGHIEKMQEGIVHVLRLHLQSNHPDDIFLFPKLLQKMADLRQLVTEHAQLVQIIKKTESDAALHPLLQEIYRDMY

[8] = biological target: T4, Peroxisome proliferator-activated receptor delta; assay: Compound was tested for agonist activity on human Peroxisome proliferator activated receptor delta-GAL4 chimeric receptor in transfected CV-1 cells; IA = Inactive; format: functional, cell-based
[9] = biological target: T5, Peroxisome proliferator-activated receptor delta; assay: Compound was tested for its agonist activity against murine Peroxisome proliferator activated receptor delta-GAL4 chimeric receptor in transfected CV-1 cells; IA = Inactive; format: functional, cell-based

SMILES | EC50 [1] [µM] | EC50 [3] [µM] | EC50 [4] [µM] | EC50 [7] [µM] | EC50 [8] | EC50 [9] | minimal effective dose [2] [mg/kg] | EC50 [5] [µM] | EC50 [6] [µM]
CC(C)(Oc1ccc(CCN(C(=O)Nc2ccc(F)cc2F)C2CCCCCC2)cc1)C(=O)O | 0.012 | 0.006 | 0.12 | – | – | – | 1 | 0.79 | 1.4
CCCCCCCN(CCc1ccc(OC(C)(C)C(=O)O)cc1)C(=O)Nc1ccc(F)cc1F | 0.4 | 0.2 | 0.01 | 0.79 | – | – | 0.1 | – | 3.2
CC(C)(Oc1ccc(CCN(CCCCCC2CCCCC2)C(=O)Nc2ccc(F)cc2)cc1)C(=O)O | 1 | 1.6 | 0.053 | 0.15 | – | – | 1 | – | 23
CCCCCCCN(CCc1ccc(SC(C)(C)C(=O)O)cc1)C(=O)Nc1ccc(F)cc1F [GSK-9578] | 1.5 | – | 0.005 | – | – | – | 0.2 | 1.4 | 2.6

Now from value to compound, other results behind:

EC50 [1] [µM] | EC50 [3] [µM] | EC50 [4] [µM] | EC50 [7] [µM] | EC50 [8] | EC50 [9] | SMILES | minimal effective dose [2] [mg/kg] | EC50 [5] [µM] | EC50 [6] [µM]
0.87 | 0.28 | 0.033 | 0.41 | – | – | CCCCCCCN(CCc1ccc(OC(C)(C)C(=O)O)cc1)C(=O)Nc1ccc(F)cc1 | 0.1 | 3.1 | 5.5
55 | 60 | 90 | – | – | – | CC(C)(Oc1ccc(CCNC(=O)c2ccc(Cl)cc2)cc1)C(=O)O [BEZAFIBRATE] | 50 | 20 | 110
> 300 | > 300 | 50 | 55 | Not Active | Not Active | CC(C)(Oc1ccc(Cl)cc1)C(=O)O [CLOFIBRIC ACID] | – | – | –
250 | – | – | – | Not Active | Not Active | CC(C)(Oc1ccc(C(=O)c2ccc(Cl)cc2)cc1)C(=O)O [FENOFIBRIC ACID] | 50 | – | –
